Variants at the floor of the assay were thinned out.

B1: tRNA (parent)
chain: GUUCCGUUGGCGUAAUGGUAACGCGUCUCCCUCCUAAGGAGAAGACUGCGGGUUCGAGUCCCGUACGGAACG

Variants of B1 are the subject of this data set. As to the kind of experiment: yeast fitness relative to wild type (ratio to wild type); higher = fitter; tRNA-Arg(CCU), competitive growth, 37 C, YPD. In a few lines: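 Variants of the tRNA-Arg(CCU) gene were chemically synthesised with a 3% per-site mutation rate across 69 sites and placed at the native genomic locus in Saccharomyces cerevisiae. Six parallel replicates of the pooled strains were competed in YPD at 37°C for 24 hours, and gene amplicons from the start and end populations were read by 100-nucleotide paired-end sequencing. Darwinian fitness relative to wild type was derived from changes in genotype frequencies. Genotypes required ≥ 100 starting reads, and estimates < 0.5 were set to 0.5.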
GUUCCGUAGGCGUAAUGGUAACGCGUCUCCCUCCUAAGGAGAAGACUGCGGGUUCGAGUCCCGUAAGCAACG [U8A C66A G68C]: the yeast fitness is no more than 0.5.

Regarding GUUCCGUAGCCGUAAUGGUUACGCGUCUCCCUCCUAAGGAUAAGACUGCGCGUUCGAGUCCCGUACGGAACG [U8A G10C A20U G41U G51C], the yeast fitness was no more than 0.5. On to GUUCCGUAGACGUAAUGGUAACGCGUCUCCCUCCUAAGGAGACGACUGCGGGUUCGAGUCCCGUACGGAACG [U8A G10A A43C], for which the yeast fitness came out at 0.646. Then GUUCCGUAGACGUAAUGGUAACGCGUCUCCCUCCUAAGGAGAAGACUGCGGGUUCGAGUCCCGUACUGAACG [U8A G10A G67U], with no more than 0.5; and GUUCCGUAGGCAUAAUGGUCACGCGUCUCCCUCCUAAGGAGAAGACUGCGGGUUCCAGACCCGUACGGAACG [U8A G12A A20C G56C U59A], with 0.581; and GUUCCGUAGGCCUAAUGGUACCGCGUGUCCUUCCUAAGGAGAAGACUGCGGAUUCGAGUCCCGUACGGAACG [U8A G12C A21C C27G C31U G52A], with 0.59. As for GUUCCGUAGGCGUAAUGGUAACGCGUCUCCCUCCUAAGGAGAAGAUUGCGGGUUCGCGUCCCGUACGGAACG [U8A C46U A57C], the yeast fitness amounted to 0.635. In the case of GUUCCGUAGGCAUAAUGGUAAAGCGUCUCCGUCCUAAGGAGAAGACUGCGGGUUCGAAUCACGUACGGAACG [U8A G12A C22A C31G G58A C61A], the yeast fitness was no more than 0.5.

With GUUCCGUAAGCGUAAUGGUAACGCGUCUCCCUCCUAUGGAGAAGAUUGCGGGUUCGAGUCUCGUAUGGAACG [U8A G9A A37U C46U C61U C66U], the yeast fitness is no more than 0.5. Regarding GUUCCGUAAGCGUAAUGGUAACGCGUCUCCCUCCUAAGGAGAAGACUGCGGGUUCGAGUGCCGUACGGAACG [U8A G9A C60G], the yeast fitness was no more than 0.5. For GUUCCGUAGGCCUAAUGGUAACGCGUCUCCCUCCUAAGGAGAAGACAGCGGGUUCGAGUCCUGUACGGAACG [U8A G12C U47A C62U], the yeast fitness came to 0.545. For the variant GUUCCGUAGGCGUAAUGGUAACGCGUCUCCCUCUUAAGGAGAAGACUGCGGGUUUGAGUCCCGUAAGGAACG [U8A C34U C55U C66A], the yeast fitness is no more than 0.5. Then GUUCCGUAGCCGUAAUGGUAACGCGUCUCCCUCCUAAGGAGAAGACUGCGGGUUCGAGUCCCGUAUGGAACG [U8A G10C C66U], with no more than 0.5; and GUUCCGUAUGCGUAAUGGUAACGCGUCUCCCUCCUAAGGAGCAGACUGCGGCUUCGAGUCCCGUACGGAACG [U8A G9U A42C G52C], with no more than 0.5; and GUUCCGUAGGCGUAAUGGUAACGCGUCUCCCUCGUAUGGAGUAGACUGCGGGUUCGGGUCCCGUACGGAACG [U8A C34G A37U A42U A57G], with no more than 0.5. Then GUUCCGUAGGCGUAAUAGUAACGUGUCUCCCUCCUAAGGAGAAGACUGCGGGUUCGAGUCCCGUACGGAACG [U8A G17A C24U], with 0.95; and GUUCCGUAGCUGUAAUGGUAACGUGUCUCCCUCCUAAGGAGCAGACCGCGGGUUCGAGUCCCGUACGGAACG [U8A G10C C11U C24U A42C U47C], with 0.777; and GUUCCGUAGGCGUAAUGGUAACGCGUCUCCCUCUAAAGGAGAAGAUUGCGGGUUCGAGUCCCGUACGGAUCG [U8A C34U U35A C46U A70U], with no more than 0.5. As for GUUCCGUAGGCAUAAUGGUAACGCGUCUCCCUCCUAAGGAGAAAACUGCGGGUUCGAGUUCCGUACCGAACG [U8A G12A G44A C60U G67C], the yeast fitness was no more than 0.5. Then GUUCCGUAGGCGUAAUGGUAACGCGUCUCCCUCGUAAGGAGAAGACUGCGGGUUCGAGUCCCGUACGGAACG [U8A C34G], with no more than 0.5. In the case of GUUCCGUAGGCGUAAUGGUAACGCGUCUCCCUCCUAAGGAGAAGACUGCGGGUUCGAGUCACGUUCGGAACG [U8A C61A A65U], the yeast fitness turned out to be 0.554. For GUUCCGUAGGCGUAAUGGUAACGCGUCUCCCUCCUAAGGAGAAGAAUGCGGGUUCGAGUCCCGUACGCAACG [U8A C46A G68C], the yeast fitness was no more than 0.5. As for GUUCCGUAGGCAUAAUGGUAACGCGUCUCCCUCCUAAGGAGAAGACUGCGGGUUCGAGUCCCGUACGGAACG [U8A G12A], the yeast fitness was found to be 0.824. On to GUUCCGUAGGCGUAAUAGCAACGCGUCUCCCUCCUAAGGAGAAGACUGCGGGUUCGAGUCCCGUACGGAACG [U8A G17A U19C], for which the yeast fitness amounted to 0.586. Then GUUCCGUACGCGUAAUGGUAACGCGUCUCCCUCCUAAGGAGAAGACAGCGGGUUCGAGUCCCGUACGCAACG [U8A G9C U47A G68C], with no more than 0.5. Then GUUCCGUAAGCGUAAUGGUAACGCGUCUCCCUCCUAAGGAGAAGACUGCGGGUUCGAGUCCCGUACAGAACG [U8A G9A G67A], with 0.553; and GUUCCGUAGGCGUAAUGGUAACGCGUCUCCCUCCUAAGGAGAAGACUGCGGGUUCGAGUACCGUACGGAACG [U8A C60A], with no more than 0.5; and GUUCCGUAGGCAUCAUGGUAACGCGUCUCCCUCCUAAGGAGAAGACUGCGGGUUCGUGUCCCGUACCGAACG [U8A G12A A14C A57U G67C], with no more than 0.5. Then GUUCCGUAGGCGUAAUGGUAACGCGUCUCCCUCCUAAGGAGAAGACUGCGGGUUCGAGUCCUGUACGGAACG [U8A C62U], with 0.7; and GUUCCGUAGCCGUAAUGGUUACGCGUCUCCCUCCUAAGGAUAAGACUGCGGGUUCGAGUCCUGUACGCAACG [U8A G10C A20U G41U C62U G68C], with 0.799; and GUUCCGUAGACGUAAUGGUAACGCGGCUCCCUCCUAAGGAGAAGACUGCGGGUUCGAAUCCCGUACGGAACG [U8A G10A U26G G58A], with no more than 0.5. Regarding GUUCCGUACGCGUAAUGGUAACGCGUCUCCCUCCUAAAGCGAAGACUGCGGGUUCGAGUCCCGUACGGAACG [U8A G9C G38A A40C], the yeast fitness is no more than 0.5.

For the variant GUUCCGUAGGCGUAAUGGUAACGCGUCUCCCUCCUAAGGAGAAGACUGCGGGUUCGAGUCACGUACCGAACG [U8A C61A G67C], the yeast fitness was found to be 0.561. As for GUUCCGUAGGCGUAAUGGUAACGCGUCUCCCUCCUAAGGAGAAGACUGCGGGUUCGAGUCCCGUAGGCAACG [U8A C66G G68C], the yeast fitness was no more than 0.5. As for GUUCCGUAGGCGUAAUAGUAACGCGUCUCCUUUUUAAGGAGAAGAGUGCGGGUUCGAGUCCAGUACGGAACG [U8A G17A C31U C33U C34U C46G C62A], the yeast fitness is no more than 0.5. On to GUUCCGUAGGCAUAAUGGUAAAGCGUCUCCGUCCUAAGGAGAAGACUGCGGGUUCGAGUCCCGUCCGGAACG [U8A G12A C22A C31G A65C], for which the yeast fitness was no more than 0.5. For the variant GUUCCGUAGGCGUAAUAGUAAUGCGUCUCCCUCCUAAGGAGAAGACUGCGGGUUCGAGUCCCGUACGGAACG [U8A G17A C22U], the yeast fitness is 0.607. For GUUCCGUAGGCGUAAUAGUAAUGUGUCCCCCUCCUAAGGAGAAGACUGCGGGUGCGCGUCCUGUACGGAACG [U8A G17A C22U C24U U28C U54G A57C C62U], the yeast fitness was no more than 0.5.

Values taken from the RNAGym collection of RNA variant scans (doi:10.1126/science.aae0568).
